For assay [1], the system named is Glycine max. As to the kind of experiment: Inhibition of soybean 15-LOX at 33 ug/ml. The method in brief:
(§1)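 15-Lipoxygenase inhibition assay run with arachidonic acid (40 μM) as the substrate, at the single test concentration given in each line.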

For assay [2], the system named is Glycine max. Description: Inhibition of soybean 15-LOX at 0.36 uM. A digest of the protocol:
as §1

What is called inhibition is the share of the control response that was lost under treatment. A higher inhibition goes with a response far below the control. For the molecule `Oc1ccccc1O`, the inhibition with Glycine max [1] is 33%; in the assay with Glycine max [2], 37%.

(Values after ChEMBL document CHEMBL1148178, “Dicranin, an antimicrobial and 15-lipoxygenase inhibitor from the moss Dicranum scoparium” (1993).)
